Results: ChEMBL document CHEMBL4368939, “4,6-Substituted-1H-Indazoles as potent IDO1/TDO dual inhibitors” (Bioorg Med Chem, 2019)
The source made the active and inactive calls. The rule behind the calls is not given here.

Key:
[1] = target: T1, Tryptophan 2,3-dioxygenase (Homo sapiens, UniProt P48775); experiment: Inhibition of human TDO expressed in Escherichia coli at 10 uM using L-tryptophan as substrate after 1 hr by UV absorption analysis
Method in brief: (§1)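 N-terminal human IDO1 or TDO was expressed in E. coli and Ni affinity-purified. Enzyme (100 nM) was incubated with compounds for 1 h at room temperature in Ca/Mg-free potassium phosphate buffer with […], 40 mM ascorbate, 200 µg/ml catalase and 20 µM methylene blue. Stop: 30% TCA, 65°C 15 min. Kynurenine read with DMAB at 480 nm against a standard curve. Triplicate, mean ± SD.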
Target sequence in this assay (P48775 whole entry, looked up): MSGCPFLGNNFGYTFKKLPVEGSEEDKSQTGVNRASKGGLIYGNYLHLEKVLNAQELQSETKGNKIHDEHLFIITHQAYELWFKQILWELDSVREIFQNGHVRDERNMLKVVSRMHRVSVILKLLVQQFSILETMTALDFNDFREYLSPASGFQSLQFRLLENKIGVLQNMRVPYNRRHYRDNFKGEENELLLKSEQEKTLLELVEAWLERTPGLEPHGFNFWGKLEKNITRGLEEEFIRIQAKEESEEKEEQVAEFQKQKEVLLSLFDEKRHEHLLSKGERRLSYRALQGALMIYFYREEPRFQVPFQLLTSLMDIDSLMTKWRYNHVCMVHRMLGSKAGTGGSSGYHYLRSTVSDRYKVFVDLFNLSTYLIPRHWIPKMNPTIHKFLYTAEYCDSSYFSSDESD

[2] = target: T2, Indoleamine 2,3-dioxygenase 1 (Homo sapiens, UniProt P14902); experiment: Inhibition of human IDO1 expressed in Escherichia coli at 10 uM using L-tryptophan as substrate after 1 hr by UV absorption analysis; method in brief: as §1
Target sequence in this assay (P14902 whole entry, looked up): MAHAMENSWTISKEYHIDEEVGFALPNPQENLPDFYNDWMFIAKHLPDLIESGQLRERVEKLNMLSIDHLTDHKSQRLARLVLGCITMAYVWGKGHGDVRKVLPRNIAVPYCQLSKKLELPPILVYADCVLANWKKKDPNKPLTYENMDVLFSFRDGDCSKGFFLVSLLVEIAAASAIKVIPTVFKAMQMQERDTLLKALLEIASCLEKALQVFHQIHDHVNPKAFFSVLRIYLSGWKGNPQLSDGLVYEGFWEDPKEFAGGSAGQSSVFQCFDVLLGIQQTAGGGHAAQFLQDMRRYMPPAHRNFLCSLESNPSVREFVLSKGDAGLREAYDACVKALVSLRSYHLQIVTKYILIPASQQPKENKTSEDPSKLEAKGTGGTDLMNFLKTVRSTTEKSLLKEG

CT26 [3] = experiment: Antitumor activity against mouse CT26 cells transplanted in Balb/c mouse assessed as tumor growth inhibition at 20 mg/kg/day, po administered for 18 consecutive days relative to control; type: functional; conditions: read-out: TGI
Method in brief: (§2)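 CT26 cells (100 µL of 1 × 10^7 cells/mL suspension) were injected s.c. into Balb/c mice. After 4 days, mice were randomized, 6 per group, and dosed orally once daily at 20, 40 or 80 mg/kg/day. Vehicle was 5% DMSO, 20% PEG400 and 75% deionized water. Tumors were measured by caliper every 3 days; volume = a × b²/2.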

HeLa [4] = experiment: Reduction in IFN-gamma-induced IDO1 expression in human HeLa cells by Western blot analysis; type: functional, cell-based
Method in brief: (§3)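 HeLa cells were pretreated for 2 h with inhibitors (10, 20, 50 µM) or a JAK inhibitor (1 µM), then given IFNγ 50 ng/mL for 24 h; 0.5% DMSO served as negative control. RIPA lysates with equal protein were run on 10% SDS-PAGE and blotted to nitrocellulose. Probes: rabbit anti-IDO1 (1:1000) and anti-GAPDH (1:4000) overnight at 4°C; HRP anti-rabbit 90 min.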

[5] = target: T1, Tryptophan 2,3-dioxygenase; experiment: Inhibition of human TDO expressed in human A172 assessed as reduction in kynurenine formation using L-tryptophan as substrate after 24 hrs
Method in brief: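 A172 cells, which express TDO highly, were plated at 2 × 10^4 cells/well overnight. Cells were then exposed to compounds with L-Trp (20 µg/ml) for 24 h. Medium was treated with 30% TCA at 65°C for 30 min and centrifuged. Kynurenine was measured with 2% p-DMAB at 480 nm against an L-kynurenine standard curve.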

[6] = target: T2, Indoleamine 2,3-dioxygenase 1; experiment: Inhibition of human IDO1 expressed in Escherichia coli using L-tryptophan as substrate after 1 hr by UV absorption analysis; method in brief: as §1
Target sequence in this assay (P14902 whole entry): as the sequence (P14902 whole entry, looked up) above

CT26 [7] = experiment: Antitumor activity against mouse CT26 cells transplanted in Balb/c mouse assessed as tumor growth inhibition at 80 mg/kg/day, po administered for 18 consecutive days relative to control; type: functional; conditions: read-out: TGI; method in brief: as §2
[8] = target: T2, Indoleamine 2,3-dioxygenase 1; experiment: Inhibition of IDO1 in IFN-gamma-induced human HeLa cells assessed as reduction in L-kynurenine level after 24 hrs; type: cell-based
Method in brief: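 HeLa cells were plated for 24 h, then given IFNγ (50 ng/mL) plus inhibitors for 24 h; vehicle was 0.5% DMSO. Medium was mixed with 30% TCA and centrifuged. Supernatant kynurenine was reacted with 2% p-DMAB in acetic acid, read at 480 nm and quantified against an L-kynurenine standard curve. Triplicate, mean ± SD.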

[9] = target: T1, Tryptophan 2,3-dioxygenase; experiment: Inhibition of human TDO expressed in Escherichia coli at using L-tryptophan as substrate after 1 hr by UV absorption analysis; method in brief: as §1
Target sequence in this assay (P48775 whole entry): as the sequence (P48775 whole entry, looked up) above

CT26 [10] = experiment: Antitumor activity against mouse CT26 cells transplanted in Balb/c mouse assessed as tumor growth inhibition at 40 mg/kg/day, po administered for 18 consecutive days relative to control; type: functional; conditions: read-out: TGI; method in brief: as §2
HeLa [11] = experiment: Reduction in IFN-gamma-induced GAPDH expression in human HeLa cells by Western blot analysis; type: ADME, cell-based; method in brief: as §3
[12] = target: T1, Tryptophan 2,3-dioxygenase; experiment: Inhibition of TDO (unknown origin)
Target sequence in this assay (P48775 whole entry): as the sequence (P48775 whole entry, looked up) above

HeLa [13] = experiment: Effect on IFN-gamma-induced IDO1 expression in human HeLa cells at 10 to 50 uM by Western blot analysis; type: functional, cell-based; method in brief: as §3

| inhibition [1] | inhibition [2] | SMILES | further results |
| --- | --- | --- | --- |
| 56% | 3% | Brc1cc(NCc2cccc3sccc23)c2cn[nH]c2c1 | – |
| inactive | 32% | Nc1cc(CNc2cc(Br)cc3[nH]ncc23)ccc1O | – |
| inactive | 53% | ONc1cccc(CNc2cc(Br)cc3[nH]ncc23)c1 | – |
| – | – | NS(=O)(=O)NCCNc1nonc1/C(=N/O)Nc1ccc(F)c(Br)c1 [EPACADOSTAT] | inhibition in vivo at 20 mg/kg/day (CT26 [3]): 39.2% |
| inactive | 15% | Nc1ccc2ccccc2c1CNc1cc(Br)cc2[nH]ncc12 | – |
| inactive | 50% | Oc1ccc(CNc2cc(Br)cc3[nH]ncc23)cc1O | – |
| 54% | 16% | Brc1cc(NCc2cnc[nH]2)c2cn[nH]c2c1 | – |
| 55% | 54% | Brc1cc(NCc2ccncc2)c2cn[nH]c2c1 | – |
| inactive | 14% | CC(Nc1cc(Br)cc2[nH]ncc12)c1ccccc1 (stereo not drawn) | – |
| 75% | 20% | NS(=O)(=O)c1ccc(CNc2cc(Br)cc3[nH]ncc23)cc1 | – |
| inactive | 31% | Nc1cccc(CNc2cc(Br)cc3[nH]ncc23)c1 | – |
| 20% | inactive | O=C(Nc1ccc(CCNc2cc(Br)cc3[nH]ncc23)cc1)NC1CCOCC1 | – |
| 56% | 45% | OCc1ccc(CNc2cc(Br)cc3[nH]ncc23)cc1 | – |
| 19% | 60% | Oc1ccc(CNc2cc(Br)cc3[nH]ncc23)cc1Cl | – |
| 30% | 28% | Cc1cc(CNc2cc(Br)cc3[nH]ncc23)ccc1O | – |
| 73% | inactive | Nc1nc(CNc2cc(Br)cc3[nH]ncc23)cs1 | – |
| 55% | 45% | Oc1cccc(CNc2cc(Br)cc3[nH]ncc23)c1 | – |
| 50% | 52% | OC1CCCC(Nc2cccc(CNc3cc(Br)cc4[nH]ncc34)c2)C1 (stereo not drawn) | – |
| inactive | 57% | O=C(O)CNc1cccc(CNc2cc(Br)cc3[nH]ncc23)c1 | – |
| 24% | 3% | Nc1ccc(CNc2cc(Br)cc3[nH]ncc23)cc1 | – |
| 73% | 70% | N#Cc1ccc(CNc2cc(Br)cc3[nH]ncc23)cc1 | – |

| inhibition [1] | inhibition [2] | SMILES | further results |
| --- | --- | --- | --- |
| 6% | inactive | ONc1ccc(CNc2cc(Br)cc3[nH]ncc23)cc1 | – |
| 85% | 91% | Brc1cc(NCc2cccc3nonc23)c2cn[nH]c2c1 | inhibition in vivo at 20 mg/kg/day (CT26 [3]): 21.7%; Activity (HeLa [4]): Dose-dependent effect; IC50 [5]: 7.54 µM; inhibition [5]: Dose-dependent effect; IC50 [6]: 0.74 µM; inhibition in vivo at 80 mg/kg/day (CT26 [7]): 47.3%; IC50 [8]: 1.37 µM; inhibition [8]: Dose-dependent effect; IC50 [9]: 2.94 µM; inhibition in vivo at 40 mg/kg/day (CT26 [10]): 38.1%; Activity (HeLa [11]): Toxic |
| inactive | 48% | CC(=O)Nc1ccc(CNc2cc(Br)cc3[nH]ncc23)cc1 | – |
| 56% | 17% | CC(Nc1cc(Br)cc2[nH]ncc12)c1ccc([N+](=O)[O-])cc1 (stereo not drawn) | – |
| 64% | 29% | Brc1cc(NCc2ccco2)c2cn[nH]c2c1 | – |
| 26% | 52% | Oc1ccc(CNc2cc(Br)cc3[nH]ncc23)cc1F | – |
| inactive | 47% | CC(C)Nc1cc(Br)cc2[nH]ncc12 | – |
| inactive | 40% | Oc1ccc(CNc2cc(Br)cc3[nH]ncc23)c(O)c1 | – |
| – | – | O=C1c2ccccc2-n2c1nc1ccccc1c2=O [TRYPTANTHRIN] | IC50 [12]: 0.9 µM |
| – | – | CN1CCN(C(=O)c2ccc(Cn3nnc4c3C(=O)c3ccccc3C4=O)cc2)CC1 | IC50 [12]: 0.03 µM |
| inactive | 29% | CCOC(=O)CNc1cccc(CNc2cc(Br)cc3[nH]ncc23)c1 | – |
| 46% | 52% | O=C1CCCC(Nc2cccc(CNc3cc(Br)cc4[nH]ncc34)c2)C1 (stereo not drawn) | – |
| 29% | 3% | Nc1ccccc1CC(=O)Nc1ccc(CCNc2cc(Br)cc3[nH]ncc23)cc1 | – |
| inactive | – | Oc1ccc(CNc2cc(Br)cc3[nH]ncc23)cc1 | Activity (HeLa [13]): inactive; inhibition [8]: inactive |
| 56% | 16% | FC(F)(F)c1cccc(CNc2cc(Br)cc3[nH]ncc23)c1 | – |
| 62% | 68% | Brc1cc(NCc2ccc3c(c2)OCO3)c2cn[nH]c2c1 | – |
| inactive | 69% | Oc1ccc(CNc2cc(Br)cc3[nH]ncc23)c(F)c1 | – |
| 19% | 60% | Cc1cc(O)ccc1CNc1cc(Br)cc2[nH]ncc12 | – |
| inactive | 2% | Nc1ccc(CCNc2cc(Br)cc3[nH]ncc23)cc1 | – |
| inactive | 36% | Nc1ccccc1CNc1cc(Br)cc2[nH]ncc12 | – |
| 53% | 54% | Brc1cc(NCc2cccs2)c2cn[nH]c2c1 | – |
